In assay [1] the test system is Enterococcus faecium. Briefly: Compound was tested for the inhibition of cell wall biosynthesis and growth against Enterococcus faecium (ATCC49624) (sensitive strain). It counts as functional. Summed up:
(§1)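 Broth microdilution MIC in brain heart infusion medium with 0.1% casamino acids. Log-phase cells were diluted to about 5×10^5 CFU/mL and exposed to compound serially diluted in DMSO (5% final DMSO). OD600 was read in microtiter plates. MIC (µg/mL) was called where [OD600 control − OD600 test]/[OD600 control − OD600 media] × 100 > 90%.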

Assay [2] relates to Enterococcus faecium. Briefly: Compound was tested for the inhibition of cell wall biosynthesis and growth against Enterococcus faecium (ATCC51559) (Vancomycin-resistant). It counts as functional. The method, boiled down: as §1
The subject of assay [3] is Enterococcus faecalis. Kind of assay: Compound was tested for the inhibition of cell wall biosynthesis and growth against Enterococcus faecalis (ATCC 29212) (sensitive strain). It counts as functional. The method, boiled down: as §1
Assay [4] deals with Enterococcus faecalis. Briefly: Compound was tested for the inhibition of cell wall biosynthesis and growth against Enterococcus faecalis (ATCC51575) (Vancomycin-resistant). It counts as functional. The method, boiled down: as §1
Assay [5] has as its system Enterococcus faecalis. Kind of assay: Compound was tested for the inhibition of cell wall biosynthesis and growth against Enterococcus faecalis (CL4877) (Vancomycin-resistant). It counts as functional. Summed up: as §1
Assay [6] has as its system Escherichia coli. Briefly: Compound was tested for the inhibition of cell wall biosynthesis and growth against Escherichia coli (BAS849) (super-sensitive permeability mutant of E. coli) (sensitive strain). It counts as functional. Summed up:
(§2)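 MIC by broth dilution in brain heart infusion medium with 0.1% casamino acids. Log-phase cells diluted to about 5×10^5 CFU/mL and exposed to compound serially diluted in DMSO (5% final DMSO). OD600 read on a plate reader; MIC taken as the concentration giving >90% growth inhibition relative to untreated control, corrected for medium blank.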

The nature of assay [7]: The compound was tested for inhibitory activity against PGP30 bacterial cell wall biosynthesis. It counts as functional, Bacteria.
In assay [8] the test system is Staphylococcus epidermidis. Briefly: Compound was tested for the inhibition of cell wall biosynthesis and growth against Staphylococcus epidermidis (ATCC 12228) (sensitive strain). It counts as functional. Summed up:
as §2

Assay [9] has as its system Staphylococcus aureus. Briefly: Compound was tested for the inhibition of cell wall biosynthesis and growth against Staphylococcus aureus (ATCC 29213) (sensitive strain). It counts as functional. Summed up:
as §1

Assay [10] deals with Staphylococcus aureus. Kind of assay: Compound was tested for the inhibition of cell wall biosynthesis and growth against Staphylococcus aureus (ATCC 43300) (Methicillin-resistant). It counts as functional. The method, boiled down: as §1
The test system of assay [11] is Enterococcus faecalis. Kind of assay: Compound was tested for the inhibition of cell wall biosynthesis and growth against Enterococcus faecalis (CL5244) (Vancomycin-resistant). It counts as functional. Summed up: as §1
Assay [12] has as its system Enterococcus faecium. Kind of assay: Compound was tested for the inhibition of cell wall biosynthesis and growth against Enterococcus faecium (CL4931) (Vancomycin-resistant). It counts as functional. Summed up: as §1
The subject of assay [13] is Enterococcus faecium. Briefly: Compound was tested for the inhibition of cell wall biosynthesis and growth against Enterococcus faecium (ATCC49624) (sensitive strain).

From ChEMBL document CHEMBL1132655, “Discovery of novel disaccharide antibacterial agents using a combinatorial library approach” (J Med Chem, 1999) come the findings set out here.

Structures are written as SMILES. Converted amounts (≈) assume the structure as drawn.

By MIC is commonly meant the least concentration at which growth counts as inhibited. Usually IC50 stands for the concentration that inhibits the measured activity by half. Read a low IC50 as inhibition by little substance.

Consider `CCCCCCCCCCCCOP(=O)(O)OC1OC(C(N)=O)C(OC)C(NC(=O)Nc2ccc(Cl)c(C(F)(F)F)c2)C1OC1OC(CO)C(O)C(O)C1NC(=O)c1cccc(C(F)(F)F)c1` (stereo unspecified), for which the MIC in assay [1] is 6.25 µg/mL (≈ 6.19 µM); in assay [2], 6.25 µg/mL (≈ 6.19 µM); in assay [3] it was 6.25 µg/mL (≈ 6.19 µM); in [4] it was 6.25 µg/mL (≈ 6.19 µM); in assay [5], 3.12 µg/mL (≈ 3.09 µM); in assay [6] it was 12.5 µg/mL (≈ 12.4 µM). The minimum inhibitory concentration (MIC) in assay [8], in assay [9], in assay [10], in assay [11] and in [12] was 6.25 µg/mL (≈ 6.19 µM) throughout. The same compound gave an IC50 in assay [7] of 8.2 µg/mL (≈ 8.12 µM).

In the case of `CCCCCCCCCCCCCCC(OP(=O)(O)OC1OC(C(N)=O)C(OC)C(NC(=O)Nc2ccc(Cl)c(C(F)(F)F)c2)C1OC1OC(CO)C(O)C(O)C1NC(=O)c1cccc(C(F)(F)F)c1)C(=O)O` (stereo unspecified), the MIC in assay [1] is 3.12 µg/mL (≈ 2.85 µM); in [2], 3.12 µg/mL (≈ 2.85 µM); in [3], 3.12 µg/mL (≈ 2.85 µM); in assay [4], 6.25 µg/mL (≈ 5.71 µM); in assay [5], 3.12 µg/mL (≈ 2.85 µM); in assay [6], greater than 25 µg/mL. Besides, the MIC stood at 6.25 µg/mL (≈ 5.71 µM) in assay [8]; 6.25 µg/mL (≈ 5.71 µM) in assay [9]; 3.12 µg/mL (≈ 2.85 µM) in assay [10]; 6.25 µg/mL (≈ 5.71 µM) in assay [11]; 6.25 µg/mL (≈ 5.71 µM) in assay [12]. The same compound registered an IC50 in [7] of 9.2 µg/mL (≈ 8.4 µM).

Regarding `CCCCCCCCCCCCO[C@H](COP(=O)(O)OC1OC(C(N)=O)C(O)C(NC(=O)Nc2ccc(OC(F)(F)F)cc2)C1OC1OC(CO)C(O)C(O)C1NC(=O)c1cccc(C(F)(F)F)c1)C(=O)O` (stereo partly specified), the MIC is 6.25 µg/mL (≈ 5.87 µM) in assay [1]; 12.5 µg/mL (≈ 11.7 µM) in [2]; 6.25 µg/mL (≈ 5.87 µM) in assay [3]; 25 µg/mL (≈ 23.5 µM) in assay [4]; 6.25 µg/mL (≈ 5.87 µM) in assay [5]; greater than 25 µg/mL in assay [6]. Moreover, the MIC in [8], in assay [9], in assay [10], in [11] and in assay [12] was 6.25 µg/mL (≈ 5.87 µM) throughout. For the same compound, the IC50 in assay [7] came to 9.2 µg/mL (≈ 8.64 µM).

As for `CCCCCCCCCCCCO[C@H](COP(=O)(O)OC1OC(C(N)=O)C(O)C(NC(=O)Nc2ccc(Cl)c(C(F)(F)F)c2)C1OC1OC(CO)C(O)C(O)C1NC(=O)c1cccc(C(F)(F)F)c1)C(=O)O` (stereo partly specified), the MIC in assay [1] is 6.25 µg/mL (≈ 5.77 µM); in assay [2], 6.25 µg/mL (≈ 5.77 µM); in assay [3] it was 3.12 µg/mL (≈ 2.88 µM); in assay [4], 12.5 µg/mL (≈ 11.5 µM); in assay [5], 3.13 µg/mL (≈ 2.89 µM); in [6], 12.5 µg/mL (≈ 11.5 µM). The MIC in assay [8] was found to be 12.5 µg/mL (≈ 11.5 µM); in assay [9], 12.5 µg/mL (≈ 11.5 µM); in assay [10], 12.5 µg/mL (≈ 11.5 µM); in assay [11] it was 3.13 µg/mL (≈ 2.89 µM); in [12], 6.25 µg/mL (≈ 5.77 µM). For the same compound, the IC50 in assay [7] amounted to 10.6 µg/mL (≈ 9.78 µM).

As for `CCCCCCCCCCCCOP(=O)(O)OC1OC(C(N)=O)C(O)C(NC(=O)Nc2ccc(Cl)c(C(F)(F)F)c2)C1OC1OC(CO)C(O)C(O)C1NC(=O)c1cccc(C(F)(F)F)c1` (stereo unspecified), the MIC in assay [1] was determined as 12.5 µg/mL (≈ 12.6 µM); in assay [2] it was 12.5 µg/mL (≈ 12.6 µM); in assay [3], 3.12 µg/mL (≈ 3.13 µM); in [4] it was 12.5 µg/mL (≈ 12.6 µM); in [5], 3.13 µg/mL (≈ 3.14 µM); in assay [6] it was 12.5 µg/mL (≈ 12.6 µM). The MIC in assay [8] stood at 12.5 µg/mL (≈ 12.6 µM); in [9], 6.25 µg/mL (≈ 6.28 µM); in assay [10], 6.25 µg/mL (≈ 6.28 µM); in assay [11], 3.13 µg/mL (≈ 3.14 µM); in [12], 3.13 µg/mL (≈ 3.14 µM). In addition, the IC50 in [7] amounted to 15.4 µg/mL (≈ 15.5 µM).

As to `CCCCCCCCCCCCO[C@H](COP(=O)(O)OC1OC(C(N)=O)C(OC)C(NC(=O)Nc2ccc(Cl)c(C(F)(F)F)c2)C1OC1OC(CO)C(O)C(O)C1NC(=O)c1ccccc1)C(=O)O` (stereo partly specified), the MIC stood at 12.5 µg/mL (≈ 12.1 µM) in assay [2]; 12.5 µg/mL (≈ 12.1 µM) in assay [3]; 25 µg/mL (≈ 24.3 µM) in assay [4]; 6.25 µg/mL (≈ 6.07 µM) in assay [5]; 25 µg/mL (≈ 24.3 µM) in assay [6]; 12.5 µg/mL (≈ 12.1 µM) in assay [8]. Also, the minimum inhibitory concentration (MIC) was determined as 12.5 µg/mL (≈ 12.1 µM) in [9]; 25 µg/mL (≈ 24.3 µM) in assay [10]; 12.5 µg/mL (≈ 12.1 µM) in assay [11]; 25 µg/mL (≈ 24.3 µM) in assay [12]; 12.5 µg/mL (≈ 12.1 µM) in assay [13]. Further, the IC50 in assay [7] was 6.8 µg/mL (≈ 6.61 µM).

Regarding `C=C(C/C=C(\C)CCC=C(C)C)CCC(C)(C)/C=C/CC/C(C)=C\CO[C@H](COP(=O)(O)O[C@H]1O[C@@H](C(N)=O)[C@@](C)(O)[C@H](OC(N)=O)[C@@H]1O[C@@H]1O[C@@H](CO[C@@H]2O[C@@H](CO)[C@@H](O)[C@H](O)[C@@H]2O)[C@@H](O[C@@H]2O[C@@H](C)[C@@H](O[C@@H]3O[C@@H](C(=O)NC4=C(O)CCC4=O)[C@H](O)[C@H](O)[C@@H]3O)[C@H](O)[C@@H]2NC(C)=O)[C@@H](O)[C@@H]1NC(C)=O)C(=O)O` [MOENOMYCIN], the MIC is greater than 200 µg/mL in assay [1]; 1.56 µg/mL (≈ 0.986 µM) in [2]; 0.078 µg/mL (≈ 0.0493 µM) in assay [3]; 0.062 µg/mL (≈ 0.0392 µM) in assay [4]; 0.062 µg/mL (≈ 0.0392 µM) in [5]; 0.025 µg/mL (≈ 0.0158 µM) in assay [6]. Besides, the MIC stood at 0.025 µg/mL (≈ 0.0158 µM) in [8]; 0.05 µg/mL (≈ 0.0316 µM) in assay [9]; 0.062 µg/mL (≈ 0.0392 µM) in assay [10]; 0.062 µg/mL (≈ 0.0392 µM) in assay [11]; 0.39 µg/mL (≈ 0.246 µM) in [12]. In assay [7], the IC50 was found to be 0.025 µg/mL (≈ 0.0158 µM).

As to `CN[C@H](CC(C)C)C(=O)N[C@H]1C(=O)N[C@@H](CC(N)=O)C(=O)N[C@H]2C(=O)N[C@H]3C(=O)N[C@H](C(=O)N[C@H](C(=O)O)c4cc(O)cc(O)c4-c4cc3ccc4O)[C@H](O)c3ccc(c(Cl)c3)Oc3cc2cc(c3O[C@@H]2O[C@H](CO)[C@@H](O)[C@H](O)[C@H]2O[C@H]2C[C@](C)(N)[C@H](O)[C@H](C)O2)Oc2ccc(cc2Cl)[C@H]1O` [VANCOMYCIN], the MIC is 0.78 µg/mL (≈ 0.538 µM) in assay [1]; greater than 125 µg/mL in assay [2]; 6.25 µg/mL (≈ 4.31 µM) in assay [3]; greater than 125 µg/mL in assay [4]; greater than 125 µg/mL in assay [5]; 0.78 µg/mL (≈ 0.538 µM) in assay [6]. For the same compound, the MIC in assay [8] was 3.13 µg/mL (≈ 2.16 µM); in [9] it was 3.13 µg/mL (≈ 2.16 µM); in assay [10] it was 3.13 µg/mL (≈ 2.16 µM); in [11] it was 15.6 µg/mL (≈ 10.8 µM); in assay [12], greater than 125 µg/mL. The IC50 in assay [7] was determined as 5.2 µg/mL (≈ 3.59 µM).
